Series [1] concerns Mus musculus. Put plainly: Radioprotective effects in mice when administered i.p. at 12.5% LD50, 15 min prior to whole body radiation. The series is classed as functional. An outline of the steps:
(§1)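 Mice in groups of 20 were given the compound i.p., dissolved in distilled water. Whole-body irradiation was from a 60Co γ source at 0.65 Gy/min. First dose was the control LD100/30 days (9 Gy males, 9.5 Gy females) or that dose + 2 Gy, then a dose series. Irradiation LD50/30-day was found by the Karber method. DRF = treated LD50/30 ÷ solvent-control LD50/30.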

In series [2] the test system is Mus musculus. Put plainly: Radioprotective effects in mice when administered i.p. at 50% LD50, 2 hr prior to whole body radiation. It counts as functional. An outline of the steps:
as §1

The nature of series [3]: Lethal dose in mice (LD50). It counts as toxicity, organism-based. To be noted: mouse, in vivo. An outline of the steps: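 Compounds were dissolved in distilled water and the dose range was set in a preliminary study. Five groups of 10 mice then received different doses within that range. LD50 was derived by Probit analysis.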
Series [4] relates to Mus musculus. In words: Radioprotective effects in mice when administered i.p. at 50% LD50, 15 min prior to whole body radiation. The series is classed as functional. In a few lines:
as §1

Series [5] deals with Mus musculus. Put plainly: Compound was tested for radioprotective activity when injected intraperitoneally with a dose equal to one-eighth of its LD50, 15 min before whole-body irradiation. The series is classed as functional. An outline of the steps: as §1

Structures are written as SMILES.

As for `CC(=O)NCCSC(=O)CN.O=C(O)C(F)(F)F`, the DRF is 1 in series [1], 1 in series [2] and 1.2 in series [4]. Further, the LD50 (usually the dose expected to kill half of the subjects tested) in series [3] turned out to be 1000 mg/kg.

As for `Br.Br.C[C@H](N)C(=O)NCCSSCCNC(=O)[C@@H](C)N`, the DRF in series [1], in series [2] and in series [4] was 1 each time. The same compound came in with an LD50 in series [3] of 800 mg/kg.

With `Br.CC(=O)SCCNC(=O)CN`, the figures for the DRF in series [1], in series [2] and in series [4] were 1, 1 and 1.4, respectively. The same compound returned an LD50 in series [3] of 1500 mg/kg.

For the compound `CC(=O)SCCNC(=O)CN.O=C(O)C(F)(F)F`, the DRF was 1 in series [1], 1 in series [2] and 1.4 in series [4]. Besides, in series [3], the LD50 was 1500 mg/kg.

Turning to `Br.Br.NCC(=O)NCCSSCCNC(=O)CN`, the DRF is reported as 1 in series [1], 1 in series [2] and 1.4 in series [4]. Besides, the LD50 in series [3] is 1500 mg/kg.

For the compound `Br.Br.NCCC(=O)NCCSSCCNC(=O)CCN`, the DRF in series [1], in series [2] and in series [4] was 1 in each case. In series [3], this compound came in with an LD50 of 350 mg/kg.

For `Br.CC(=O)SCCNC(=O)[C@H](C)N`, the DRF is given as 1 in series [1], 1.2 in series [2] and 1.4 in series [4]. Further, in series [3], the LD50 was found to be 1500 mg/kg.

On to `NCC(=O)NCCSC(=O)C(Cl)(Cl)Cl.O=C(O)C(F)(F)F`, for which the DRF in series [5] came out at 1; in series [2], 1; in series [4], 1.05. For the same compound, the LD50 in series [3] stood at 700 mg/kg.

For `Br.CC(=O)SCCNC(=O)CCN`, the DRF in series [1], in series [2] and in series [4] was 1 in each case. Besides, the LD50 in series [3] was found to be 400 mg/kg.

On to `CC(=O)SCCN.Cl`, for which the DRF is 1 in series [1], 1.05 in series [2] and 1.05 in series [4]. The LD50 in series [3] is 500 mg/kg.

Turning to `Br.CC(=O)NCCSC(=O)CN`, the DRF in series [1] came to 1; in series [2] it was 1; in series [4], 1.1. The same compound showed an LD50 in series [3] of 600 mg/kg.

For `Br.CCC(=O)SCCNC(=O)CN`, the DRF in series [1] stood at 1; in series [2] it was 1; in series [4], 1.2. The LD50 in series [3] came out at 1500 mg/kg.

With `Br.CC(C)(C)C(=O)SCCNC(=O)CN`, the results for the DRF in series [1], in series [2] and in series [4] were 1, 1 and 1.05, respectively. This compound registered an LD50 in series [3] of 1200 mg/kg.

As to `NCC(=O)NCCSC(=O)CCl.O=C(O)C(F)(F)F`, the DRF in series [1], in series [2] and in series [4] was 1 in each case. This compound had an LD50 in series [3] of 550 mg/kg.

In the case of `Br.Br.NCCCC(=O)NCCSSCCNC(=O)CCCN`, the DRF in series [1], in series [2] and in series [4] was 1 each time. For the same compound, the LD50 in series [3] is 300 mg/kg.

On to `NCC(=O)NCCSC(=O)C(Cl)Cl.O=C(O)C(F)(F)F`, for which the DRF in series [1] turned out to be 1; in series [2] it was 1; in series [4], 1.1. The compound further returned a 50% lethal dose (LD50) in series [3] of 800 mg/kg.

Regarding `Br.CC(=O)SCCNC(=O)CCCN`, the DRF in series [1] came out at 1; in series [4] it was 1.1. Further, the LD50 in series [3] amounted to 800 mg/kg.

Regarding `NCC(=O)NCCSSCCNC(=O)CN.O=C(O)C(F)(F)F.O=C(O)C(F)(F)F`, the DRF in series [1] turned out to be 1.2; in series [2], 1.1; in series [4], 1.55. The compound also gave an LD50 in series [3] of 1500 mg/kg.

Regarding `C[C@H](N)C(=O)NCCSSCCNC(=O)[C@@H](C)N.O=C(O)C(F)(F)F.O=C(O)C(F)(F)F`, the DRF in series [1] is recorded as 1; in series [2], 1.1; in series [4], 1.4. In series [3], the LD50 amounted to 1200 mg/kg.

Take `CC(=O)SCCNC(=O)[C@H](C)N.O=C(O)C(F)(F)F`: the DRF in series [1] is 1; in series [2], 1; in series [4], 1.4. Further, the LD50 in series [3] amounted to 1250 mg/kg.

For `NCCCNCCSP(=O)(O)O` [AMIFOSTINE], the DRF in series [1] is 1.5; in series [2], over 1.3; in series [4], 2.7. Moreover, in series [3], the LD50 worked out at 950 mg/kg.
